# Assay results of several laboratories.
# Each line is one published result; the experiments were not run side by side.
# Target: Tyrosine-protein kinase Fgr (FGR, Homo sapiens, UniProt P09769)
Structure (SMILES),test,setting,remaining binding
Nc1ncc2c(n1)-c1c([nH]c3ccc(C#CC4CC4)cc13)CCCC2,"binding, competition with immobilised ligand",1 µM,100%
C[C@H](c1cccc(C#N)c1)n1cc(Cl)cc(C(N)=O)c1=N,"cell-free assay, competition with immobilised ligand",1 µM,80%
c1cncc(-c2cccc(Nc3nccc(NC4CCCCC4)n3)c2)c1,"binding, competition with immobilised ligand",10 µM,14%
COc1ccnn2ncc(-c3ccnc(N(C)C)n3)c12,binding,1 µM,76%
Cc1noc([C@H]2C[C@@H](c3ccc(C(F)(F)F)cc3)CN(C(=O)N3CCS(=O)(=O)C3)C2)n1,"cell-free assay, competition with immobilised ligand",1 µM,100%
C[C@@H]1CCN(c2nccc(-c3cnn4ncccc34)n2)C1,binding,1 µM,100%
O=C(c1ccc(Nc2ncc(Cl)c(-c3ccc(Cl)s3)n2)cc1)N1CCC(N2CCCC2)CC1,"cell-free assay, competition with immobilised ligand",1 µM,96%
CN(C)c1nccc(-c2cnc3ncccn23)n1,binding,1 µM,100%
O=C(NCC1CCOCC1)c1n[nH]cc1NC(=O)c1c(F)cccc1F,"binding, competition with immobilised ligand",1 µM,100%
CCC(=N\O)/C(C)=C/c1ccc(F)cc1,"cell-free assay, competition with immobilised ligand",1 µM,67%
O=C(NCCCN1CCOCC1)c1ccc(Nc2ncc(Cl)c(-c3ccc(Cl)s3)n2)cc1,"cell-free assay, competition with immobilised ligand",1 µM,91%
N[C@@H]1CCN(c2nccc(-c3cnn4ncccc34)n2)C1,binding,1 µM,100%
C[C@@H]1CN(c2cc(-c3nn(C)c4ccc(OC5(C)CC5)cc34)ncn2)C[C@H](C)O1,"cell-free assay, competition with immobilised ligand",1 µM,90%
CCN1CCN(Cc2ccc(C(=O)Nc3ccc(C)c(Oc4ccc5c(c4)CC(=O)N5)c3)cc2C(F)(F)F)CC1,"binding, competition with immobilised ligand",1 µM,68%
c1cnn2ncc(-c3ccnc(N4CCC45COC5)n3)c2c1,binding,1 µM,100%
Cc1cnc(Nc2ccc(C(=O)N3CCC(N4CCCC4)CC3)cc2)nc1-c1cc2ccccc2s1,"cell-free assay, competition with immobilised ligand",1 µM,53%
F[C@@H]1CCN(c2nccc(-c3cnn4ncccc34)n2)C1,binding,1 µM,81%
COCCOc1nc(-c2ccc(Cl)nc2)nc2c1CN(C(=O)c1ncn3ccccc13)CC2,"cell-free assay, competition with immobilised ligand",0.1 µM,100%
C[C@@H](c1ccc(-n2cnc3c(N)ncnc32)cc1)N1CCc2nn(C)c(Cc3ccccc3)c2C1=O,"binding, competition with immobilised ligand",0.1 µM,81%
CC(=O)Nc1c(C(C)=O)c(=O)n(C)c2nc(-c3ccc(Cl)cc3Cl)c(-c3ccc(Cl)cc3)cc12,"cell-free assay, competition with immobilised ligand",1 µM,100%
COc1cnc(Nc2cccc(S(N)(=O)=O)c2)nc1N1CCN(c2ccccc2)C(=O)C1,"binding, competition with immobilised ligand",1 µM,100%
